# Test results taken from ChEMBL document CHEMBL3769315 (J Med Chem, 2016).
# Key:
# [1] = Selectivity index, ratio of CC50 for human Huh7.5.1 cells infected with HCV JFH-1 virus to EC50 for HCV JFH-1 virus
# [2] = Cytotoxicity against human Huh7.5.1 cells assessed as ATP level by luminescence analysis; conditions: huh-7
# [3] = tested on: Hepatitis C virus; experiment: microbe, parasite or virus in culture; type: functional, organism-based, Hepacivirus hominis; conditions: JFH-1, Huh-7.5.1, 48 h
# [4] = tested on: Hepatitis C virus; experiment: Antiviral activity against HCV genotype 1b pseudoparticle infected in human Huh7.5.1 cells assessed as inhibition of virus entry at 3.2 uM after 4 hrs by luciferase reporter gene assay; type: functional, Hepacivirus hominis; conditions: Huh-7, 4 h
# How it was run: (§1)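 Huh7.5.1 cells seeded at 10^4 cells/well, cultured overnight, then infected for 4 h with pseudoparticles (HCVpp GT 1a or 1b, MLVpp, VSV-Gpp) while compound was present. Cells were washed and cultured 48 h, then a luciferase read-out was taken. Values are expressed as % of DMSO control. Cyclosporin A 10 μM and bafilomycin A1 10 nM were run in parallel.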
# [5] = tested on: Hepatitis C virus; experiment: Antiviral activity against HCV genotype 1a pseudoparticle infected in human Huh7.5.1 cells assessed as inhibition of virus entry at 3.2 uM after 4 hrs by luciferase reporter gene assay; type: functional, Hepacivirus hominis; conditions: subtype 1a, Huh-7, 4 h; how it was run: as §1
# [6] = tested on: Hepatitis C virus; experiment: Antiviral activity against HCV genotype 2a assessed as inhibition of RNA replication at 3.2 uM by cell-based replicon assay; type: functional, Hepacivirus hominis
# How it was run: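 GT 2a subgenomic HCV replicon cells were seeded at 10^4 cells/well and incubated overnight. They were then exposed to compound for 48 h, and replication was read by luciferase activity. Results are given as % of DMSO control.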
# [7] = Half life of compound in CD-1 mouse liver at 10 mg/kg, ip by UPLC-MS/MS analysis; type: ADME, organism-based; conditions: CD-1, mouse, liver
# How it was run: (§2)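 Male CD-1 mice (~35 g) got a single i.p. dose of 10 mg/kg, prepared fresh at 2 mg/mL in 10% PEG300 / 90% of 30% HP-β-CD in water. Drug was measured by UPLC-MS/MS. Parameters came from noncompartmental analysis, with AUC by the linear trapezoidal method and liver/plasma ratios taken.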
# [8] = tested on: Hepatitis C virus; experiment: Antiviral activity against single rounded infectious HCV infected in human Huh7.5.1 cells assessed as viral level at 3.2 uM after 48 hrs by luciferase reporter gene assay; type: functional, Hepacivirus hominis; conditions: Huh-7, 48 h
# How it was run: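 Huh7.5.1 cells (10^4 cells/well, overnight) were infected with single-round infectious HCV (HCVsc) in the presence of compound. Viral level was measured by luciferase after 48 h and expressed as % of DMSO control. The assay reports inhibition of early stages before assembly.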
# [9] = tested on: Hepatocyte; conditions: human, hepatocytes
# [10] = tested on: Murine leukemia virus; experiment: Antiviral activity against Murine leukemia virus pseudoparticle infected in human Huh7.5.1 cells at 3.2 uM after 4 hrs by luciferase reporter gene assay; type: functional; conditions: Huh-7, 4 h; how it was run: as §1
# [11] = Solubility of compound in phosphate buffer at pH 7.4
# [12] = Cmax in CD-1 mouse liver at 10 mg/kg, ip after 24 hrs by UPLC-MS/MS analysis; type: ADME, organism-based; parameters: dose 10 mg/kg, route intraperitoneal; how it was run: as §2
# [13] = tested on: Vesicular stomatitis virus; experiment: Antiviral activity against Vesicular stomatitis virus G pseudoparticle infected in human Huh7.5.1 cells at 3.2 uM after 4 hrs by luciferase reporter gene assay; type: functional; conditions: Huh-7, 4 h; how it was run: as §1
# [14] = target: histamine H1 receptor (Homo sapiens, UniProt P35367); experiment: in vitro; conditions: PathHunter cells
# Chain of histamine H1 receptor (P35367 whole entry): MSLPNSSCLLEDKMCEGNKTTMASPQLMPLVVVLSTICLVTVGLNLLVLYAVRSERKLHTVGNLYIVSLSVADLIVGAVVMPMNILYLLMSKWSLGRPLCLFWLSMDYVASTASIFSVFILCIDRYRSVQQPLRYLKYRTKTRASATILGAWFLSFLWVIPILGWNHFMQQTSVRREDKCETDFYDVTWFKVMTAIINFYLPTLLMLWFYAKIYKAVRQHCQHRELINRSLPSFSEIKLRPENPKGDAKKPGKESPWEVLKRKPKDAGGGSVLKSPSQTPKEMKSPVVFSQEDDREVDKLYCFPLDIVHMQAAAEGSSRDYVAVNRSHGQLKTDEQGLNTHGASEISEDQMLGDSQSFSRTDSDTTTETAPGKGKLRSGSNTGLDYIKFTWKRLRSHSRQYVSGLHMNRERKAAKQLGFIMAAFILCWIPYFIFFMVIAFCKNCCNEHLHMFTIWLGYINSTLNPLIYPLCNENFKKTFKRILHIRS
# [15] = (§3) Metabolic stability in rat liver microsomes assessed as half life by LC-MS/MS analysis in presence of NADPH
# [16] = tested on: Liver microsome; experiment: as §3
# [17] = tested on: Hepatitis C virus; experiment: Antiviral activity against HCV genotype 1a pseudoparticle infected in human Huh7.5.1 cells assessed as inhibition of virus entry at 10 uM after 4 hrs by luciferase reporter gene assay; type: functional, Hepacivirus hominis; conditions: subtype 1a, Huh-7, 4 h
# [18] = Metabolic stability in mouse liver microsomes assessed as half life by LC-MS/MS analysis in presence of NADPH
# [19] = tested on: Hepatitis C virus; experiment: Antiviral activity against HCV genotype 1b pseudoparticle infected in human Huh7.5.1 cells assessed as inhibition of virus entry at 10 uM after 4 hrs by luciferase reporter gene assay; type: functional, Hepacivirus hominis; conditions: Huh-7, 4 h
# [20] = tested on: Vesicular stomatitis virus; experiment: Antiviral activity against Vesicular stomatitis virus G pseudoparticle infected in human Huh7.5.1 cells at 10 uM after 4 hrs by luciferase reporter gene assay; type: functional; conditions: Huh-7, 4 h
# [21] = tested on: Hepatitis C virus; experiment: microbe, parasite or virus in culture; type: functional, Hepacivirus hominis; conditions: Huh-7, 48 h
# [22] = tested on: Murine leukemia virus; experiment: Antiviral activity against Murine leukemia virus pseudoparticle infected in human Huh7.5.1 cells at 10 uM after 4 hrs by luciferase reporter gene assay; type: functional; conditions: Huh-7, 4 h
# [23] = tested on: Hepatitis C virus; experiment: Antiviral activity against HCV genotype 2a assessed as inhibition of RNA replication at 10 uM by cell-based replicon assay; type: functional, Hepacivirus hominis
# How it was run: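 GT 2a subgenomic replicon cells were plated at 10^4/well and incubated overnight. They were then treated with compound (10 μM, or 3.2 or 1 μM for some compounds) for 48 h. Luciferase activity was read and expressed as % of DMSO.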
# [24] = tested on: Liver microsome; experiment: (§4) Metabolic stability in human liver microsomes assessed as half life by LC-MS/MS analysis in presence of NADPH
# [25] = as §4
# [26] = tested on: HepG2; experiment: Cytotoxicity against human HepG2 cells assessed as ATP level by luminescence analysis
Compound,selectivity ratio [1],CC50 [2] [µM],EC50 [3] [µM],also measured
c1ccc(C(c2ccccc2)c2ccncc2)cc1,< 2,65.1,> 31.6,
Clc1ccc(C(c2ccc(Cl)cc2)N2CCCCC2)cc1,4,69,17.4,
CCCCN1CCN([C@H](c2ccccc2)c2ccc(Cl)cc2)CC1,209,40.8,0.195,
CN1CCN([C@H](c2ccccc2)c2ccc(Cl)cc2)CC1,,37.5,0.02,
Clc1ccc([C@H](c2ccccc2)N2CCNCC2)cc1,333,9.31,0.032,"inhibition at 3.2 µM [4]: 66.3%; inhibition at 3.2 µM [5]: 98.8%; inhibition at 3.2 µM [6]: 61.6%; half-life [7]: 282 min; inhibition at 3.2 µM [8]: 28.1%; CC50 [9]: 9.01 µM; inhibition at 3.2 µM [10]: 57.5%; solubility kinetic [11]: 30.3 µg/mL; Cmax [12]: 216 µM; inhibition at 3.2 µM [13]: 51.9%; inhibition at 2 h, 0.01 µM [14]: 88.1%"
CCN1CCN([C@H](c2ccccc2)c2ccc(Cl)cc2)CC1,,37.9,,half-life [15]: 132 min
CC(C)CN1CCN([C@H](c2ccccc2)c2ccc(Cl)cc2)CC1,251,58.2,0.232,
OCCOCCN1CCN(C(c2ccc(Cl)cc2)c2ccc(Cl)cc2)CC1,,,,"t1/2 [16]: 13.7 min; inhibition at 10 µM [17]: 71.7%; t1/2 [18]: 10 min; inhibition at 10 µM [19]: 80.8%; inhibition at 10 µM [20]: 109%; inhibition at 10 µM [21]: 1.8%; inhibition at 10 µM [22]: 108%; inhibition at 10 µM [23]: 98.8%; solubility kinetic [11]: 44.5 µg/mL; t1/2 [24]: > 30 min; inhibition at 2 h, 0.01 µM [14]: 23.7%"
FC(F)(F)CN1CCN([C@@H](c2ccccc2)c2ccc(Cl)cc2)CC1,,> 100,> 31.6,
CN1CCC(N(c2ccccc2)c2ccccc2)CC1,21,56.8,2.72,
CCCN1CCN([C@@H](c2ccccc2)c2ccc(Cl)cc2)CC1,1240,39.7,0.032,
c1ccc(C(c2ccccc2)C2CCNCC2)cc1,451,32.5,0.072,
CCCN1CCN([C@H](c2ccccc2)c2ccc(Cl)cc2)CC1,2020,48.5,0.024,
[2H]C([2H])([2H])N1CCN([C@H](c2ccccc2)c2ccc(Cl)cc2)CC1,,46.7,0.04,
FC(F)(F)CN1CCN([C@H](c2ccccc2)c2ccc(Cl)cc2)CC1,,,> 31.6,
Clc1ccc([C@H](c2ccccc2)N2CCN(C3CCCC3)CC2)cc1,1600,30.4,0.019,
CC(=O)N1CCN([C@@H](c2ccccc2)c2ccc(Cl)cc2)CC1,4,91.3,22,
Clc1ccc([C@H](c2ccccc2)N2CCN(C3CCCCC3)CC2)cc1,69,12.3,0.177,
CN1CCC(N(c2ccccc2)c2ccc(OC(C)(C)C)cc2)CC1,222,78.7,0.354,
CCCCN1CCN([C@@H](c2ccccc2)c2ccc(Cl)cc2)CC1,740,31.1,0.042,

Compound,selectivity ratio [1],CC50 [2] [µM],EC50 [3] [µM],also measured
[2H]C([2H])([2H])N1CCN([C@@H](c2ccccc2)c2ccc(Cl)cc2)CC1,,77.9,0.063,
CCN1CCN(C2c3ccccc3-c3ccc(Br)cc32)CC1 (stereo not given),32,53.1,1.68,
CC(C)N1CCN([C@@H](c2ccccc2)c2ccc(Cl)cc2)CC1,2490,32.4,0.013,
CCN1CCN(C(c2ccc(Cl)cc2)c2ccc(Cl)cc2)CC1,,,,"t1/2 [16]: 2.2 min; inhibition at 10 µM [17]: 76.6%; t1/2 [18]: 12.6 min; inhibition at 10 µM [19]: 108%; inhibition at 10 µM [20]: 110%; inhibition at 10 µM [21]: 10.1%; inhibition at 10 µM [22]: 96.5%; inhibition at 10 µM [23]: 128%; solubility kinetic [11]: 17.7 µg/mL; half-life [25]: 30 min; CC50 [26]: 56 µM; inhibition at 2 h, 0.01 µM [14]: 31.7%"
[2H]C([2H])([2H])CN1CCN([C@@H](c2ccccc2)c2ccc(Cl)cc2)CC1,,71.3,,
COc1ccc(CN2CCN([C@@H](c3ccccc3)c3ccc(Cl)cc3)CC2)c(OC)c1,84,38.4,0.456,
Clc1ccc([C@@H](c2ccccc2)N2CCNCC2)cc1,391,12.5,0.032,
[2H]C([2H])([2H])CN1CCN([C@H](c2ccccc2)c2ccc(Cl)cc2)CC1,,81.5,,half-life [15]: 174 min
Clc1ccc(C(c2ccc(Cl)cc2)N2CCOCC2)cc1,2,62.1,29.7,
CC(C)CN1CCN([C@@H](c2ccccc2)c2ccc(Cl)cc2)CC1,507,51.7,0.102,
NC(=O)COCCN1CCN(C(c2ccccc2)c2ccc(Cl)cc2)CC1 (racemic),> 910,> 100,0.103,
O=C1c2ccccc2C(=O)N1CCOCCN1CCN(C(c2ccccc2)c2ccc(Cl)cc2)CC1 (racemic),> 65,> 100,1.54,
CC(C)(C)OC(=O)NCCOCCOCCOCCOCCN1CCN(C(c2ccccc2)c2ccc(Cl)cc2)CC1 (racemic),95,19,0.199,
CC(=O)NCCOCCOCCOCCOCCN1CCN(C(c2ccccc2)c2ccc(Cl)cc2)CC1 (racemic),> 588,> 100,0.17,
NCCOCCOCCOCCOCCN1CCN(C(c2ccccc2)c2ccc(Cl)cc2)CC1 (racemic),,12.2,,"t1/2 [16]: 11.7 min; inhibition at 10 µM [17]: 95.8%; t1/2 [18]: 29.1 min; inhibition at 10 µM [19]: 91.7%; inhibition at 10 µM [20]: 99.8%; inhibition at 10 µM [21]: 1.4%; inhibition at 10 µM [22]: 117%; inhibition at 10 µM [23]: 63.6%; solubility kinetic [11]: 46 µg/mL; t1/2 [24]: 26.2 min; CC50 [26]: 12.6 µM; inhibition at 2 h, 0.01 µM [14]: 54.1%"
O=C(O)COCCN1CCN(C(c2ccccc2)c2ccc(Cl)cc2)CC1 (racemic) [CETIRIZINE],,,> 31.6,
CN1CCN(C(c2ccccc2)c2ccc(Cl)cc2)CC1 (racemic) [CHLORCYCLIZINE],,49.8,0.44,"t1/2 [16]: 4.6 min; inhibition at 10 µM [17]: 92.5%; t1/2 [18]: 36 min; inhibition at 10 µM [19]: 120%; inhibition at 10 µM [20]: 105%; inhibition at 10 µM [21]: 24.9%; inhibition at 10 µM [22]: 124%; inhibition at 10 µM [23]: 102%; t1/2 [24]: 113 min; inhibition at 2 h, 0.01 µM [14]: 16%"
CN1CCCN(C(c2ccccc2)c2ccc(Cl)cc2)CC1 (racemic) [HOMOCHLORCYCLIZINE],225,12.8,0.057,
OCCOCCN1CCN(C(c2ccccc2)c2ccc(Cl)cc2)CC1 (racemic) [HYDROXYZINE],1330,42.6,0.032,
Clc1ccc(C(c2ccccc2)N2CCNCC2)cc1 (racemic) [NORCHLORCYCLIZINE],297,10.4,0.035,
